Drawing on ChEMBL document CHEMBL2086233, “D-proline-based peptidomimetic inhibitors of anthrax lethal factor” (Eur J Med Chem, 2012), this text covers inhibition and IC50 for eleven molecules.

SMILES strings stand for the structures.

Test [1] concerns the target T1, Lethal factor (Bacillus anthracis) (UniProt P15917).
T1 sequence (whole entry): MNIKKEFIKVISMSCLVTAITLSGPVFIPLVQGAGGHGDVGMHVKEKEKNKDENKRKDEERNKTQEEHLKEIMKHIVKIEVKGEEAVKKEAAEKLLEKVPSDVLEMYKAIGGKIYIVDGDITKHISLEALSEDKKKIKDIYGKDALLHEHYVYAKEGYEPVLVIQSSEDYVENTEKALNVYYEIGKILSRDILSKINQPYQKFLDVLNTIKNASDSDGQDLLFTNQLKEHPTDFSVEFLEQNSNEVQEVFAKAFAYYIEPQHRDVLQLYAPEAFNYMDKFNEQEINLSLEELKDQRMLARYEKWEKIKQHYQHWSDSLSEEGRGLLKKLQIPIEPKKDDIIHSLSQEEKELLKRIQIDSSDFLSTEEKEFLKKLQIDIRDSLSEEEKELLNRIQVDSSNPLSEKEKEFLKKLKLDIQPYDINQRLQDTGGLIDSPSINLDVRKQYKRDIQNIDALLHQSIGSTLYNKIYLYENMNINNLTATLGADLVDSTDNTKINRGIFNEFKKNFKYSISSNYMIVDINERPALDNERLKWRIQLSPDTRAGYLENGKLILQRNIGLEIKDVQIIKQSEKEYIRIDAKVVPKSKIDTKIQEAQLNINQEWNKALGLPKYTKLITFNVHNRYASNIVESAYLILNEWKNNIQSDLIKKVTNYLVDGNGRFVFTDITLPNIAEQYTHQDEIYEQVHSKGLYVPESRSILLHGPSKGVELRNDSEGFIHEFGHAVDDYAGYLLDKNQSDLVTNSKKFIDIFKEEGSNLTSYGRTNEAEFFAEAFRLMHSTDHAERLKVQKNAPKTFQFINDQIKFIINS
The experiment in a line: Inhibition of Bacillus anthracis lethal factor using protease substrate-2 assessed as release of p-nitroaniline at 10 uM measured for 10 mins by spectrophotometric assay. In a few lines:
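Single fixed inhibitor concentration. A405 (p-nitroaniline release) followed 10 min after LF addition. % inhibition from initial velocity versus no-inhibitor control. Mean of three experiments.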

In the next test the target is T2, Lethal factor (Bacillus anthracis, UniProt P15917).
T2 sequence (P15917 whole entry): T1 sequence (whole entry)
Briefly: Inhibition of Bacillus anthracis lethal factor using protease substrate-2 assessed as release of p-nitroaniline measured for 10 mins by spectrophotometric assay. A digest of the protocol:
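10 nM LF with lethal factor protease substrate II (pNA-tagged peptide) in 250 mM Na2HPO4, 150 mM NaCl, pH 7.4, 25 °C. A405 followed 10 min after enzyme addition. Inhibitor at five concentrations starting at 500 nM. IC50 by non-linear regression of the dose-response data. Experiments repeated twice.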

For orientation: inhibition means how much of the control response was suppressed. With `COc1ccc(C(=O)N[C@H]2C[C@H](C(=O)NO)N(S(=O)(=O)c3ccc(Cl)c(Cl)c3)C2)c(OC)c1`, in test [1], the inhibition was 11%.
Still for that read-out and setting: the figure for `O=C(NO)[C@H]1C[C@H](OCc2ccccc2)CN1S(=O)(=O)c1ccc(Cl)c(Cl)c1` is 16%.
What is called IC50 is the concentration that gives 50% inhibition. In the case of `CCCCCCO[C@H]1CCN(S(=O)(=O)c2ccc(Cl)cc2)[C@H]1C(=O)NO`, the IC50 on Lethal factor is greater than 10000 nM.
Take `COc1ccc(C(=O)N[C@@H]2C[C@H](C(=O)NO)N(S(=O)(=O)c3ccc(Cl)c(Cl)c3)C2)c(OC)c1`: the inhibition in test [1] is 65%. In addition, the IC50 on Lethal factor is 2100 nM.
Take `O=C(N[C@@H]1C[C@H](C(=O)NO)N(S(=O)(=O)c2ccc(Cl)c(Cl)c2)C1)c1cccs1`: in test [1], the inhibition is 27%.
As to `O=C(NO)[C@H]1[C@@H](OCc2ccccc2)CCN1S(=O)(=O)c1ccc(Cl)cc1`, the IC50 at Lethal factor is 1700 nM.
For `O=C(NO)[C@H]1C[C@@H](n2cc(-c3ccccc3)nn2)CN1S(=O)(=O)c1ccc(Cl)c(Cl)c1`, the inhibition in test [1] turned out to be 8%.
On the same count and under the same terms, the figure for `O=C(N[C@H]1C[C@H](C(=O)NO)N(S(=O)(=O)c2ccc(Cl)c(Cl)c2)C1)c1cccs1` is 46%; for `O=C(/C=C/c1ccco1)N[C@H]1C[C@H](C(=O)NO)N(S(=O)(=O)c2ccc(Cl)c(Cl)c2)C1` it is 22%.
In the case of `O=C(NO)[C@H]1C[C@@H](OCc2ccccc2)CN1S(=O)(=O)c1ccc(Cl)c(Cl)c1`, the inhibition in test [1] amounted to 50%. Further, the IC50 on Lethal factor was 9500 nM.
With `O=C(NO)[C@H]1[C@@H](OCc2ccccc2)CCN1S(=O)(=O)c1ccc(Cl)c(Cl)c1`, at Lethal factor, the IC50 worked out at 1400 nM.
